# Laboratory results from ChEMBL document CHEMBL4049407, “Positional Scanning Identifies the Molecular Determinants of a High Affinity Multi-Leucine Inhibitor for Furin and PACE4” (J Med Chem, 2017).
# Peptide text beside a SMILES is read from it. * marks the point of attachment. FITC = O=C1OC2(c3ccc(O)cc3Oc3cc(O)ccc32)c2ccc(NC(=S)*)cc21; NH(4-amidinobenzyl) = N=C(N)c1ccc(CN*)cc1; βAla = NCCC(=O)O
# Tests used:
# [1] = Drug uptake in human DU145 cells assessed as geometric mean fluorescence intensity after 1 hr by propidium iodine-staining based FACS analysis; type: ADME, cell-based; conditions: du-145, 1 h
# How it was run: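 DU145 cells exposed 1 h to FITC-labelled peptide (10 µM) in serum-free RPMI, detached with trypsin:EDTA and pelleted, with no trypsin wash. Dead cells excluded by 2 min propidium iodide (10 µg/mL). Flow cytometry read 10 000 events/sample, and uptake was given as geometric mean fluorescence.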
# [2] = Drug uptake in human DU145 cells assessed as geometric mean fluorescence intensity preincubated for 1 hr followed by trypsin washout for 5 mins by propidium iodine-staining based FACS analysis; type: ADME, cell-based; conditions: du-145, 5 min
# How it was run: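 DU145 cells given FITC-labelled peptide (10 µM) for 1 h in serum-free RPMI, harvested by trypsin:EDTA, then washed twice with 0.05% trypsin for 5 min at 37 °C to strip membrane-bound peptide. Propidium iodide (10 µg/mL, 2 min) excluded damaged cells. 10 000 events/sample were read by flow cytometry as geometric mean fluorescence.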
# DU-145 = assay: Antiproliferative activity against human DU145 cells assessed as reduction in metabolic activity after 72 hrs by MTT assay; type: functional, cell-based; conditions: DU-145, 72 h
# How it was run: (§1)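 Cells kept at 37°C, 5% CO2 in RPMI 1640 (DU145 with 5% FBS, 1500 cells/well; LNCaP with 10% FBS, 2500 cells/well) on poly-L-lysine coated plates. Peptides added 24 h after plating in fresh serum medium at 0, 1, 10, 25, 50, 75, 100, 250 µM for 72 h. MTT 1 mg/mL final for 4 h; formazan dissolved in 2-propanol HCl. Signal normalised to water vehicle; IC50 from dose-response curves.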
# LNCaP = assay: Antiproliferative activity against human LNCAP cells assessed as reduction in metabolic activity after 72 hrs by MTT assay; type: functional, cell-based; how it was run: as §1
# Furin = Furin (Homo sapiens, UniProt P09958); assay: Inhibition of recombinant human furin expressed in drosophila S2 cells using pyrGlu-Arg-Thr-Lys-Arg-7-amido-4-methylcoumarin as substrate after 60 mins by spectrofluorometry method; type: cell-based
# Furin, sequence (P09958 whole entry): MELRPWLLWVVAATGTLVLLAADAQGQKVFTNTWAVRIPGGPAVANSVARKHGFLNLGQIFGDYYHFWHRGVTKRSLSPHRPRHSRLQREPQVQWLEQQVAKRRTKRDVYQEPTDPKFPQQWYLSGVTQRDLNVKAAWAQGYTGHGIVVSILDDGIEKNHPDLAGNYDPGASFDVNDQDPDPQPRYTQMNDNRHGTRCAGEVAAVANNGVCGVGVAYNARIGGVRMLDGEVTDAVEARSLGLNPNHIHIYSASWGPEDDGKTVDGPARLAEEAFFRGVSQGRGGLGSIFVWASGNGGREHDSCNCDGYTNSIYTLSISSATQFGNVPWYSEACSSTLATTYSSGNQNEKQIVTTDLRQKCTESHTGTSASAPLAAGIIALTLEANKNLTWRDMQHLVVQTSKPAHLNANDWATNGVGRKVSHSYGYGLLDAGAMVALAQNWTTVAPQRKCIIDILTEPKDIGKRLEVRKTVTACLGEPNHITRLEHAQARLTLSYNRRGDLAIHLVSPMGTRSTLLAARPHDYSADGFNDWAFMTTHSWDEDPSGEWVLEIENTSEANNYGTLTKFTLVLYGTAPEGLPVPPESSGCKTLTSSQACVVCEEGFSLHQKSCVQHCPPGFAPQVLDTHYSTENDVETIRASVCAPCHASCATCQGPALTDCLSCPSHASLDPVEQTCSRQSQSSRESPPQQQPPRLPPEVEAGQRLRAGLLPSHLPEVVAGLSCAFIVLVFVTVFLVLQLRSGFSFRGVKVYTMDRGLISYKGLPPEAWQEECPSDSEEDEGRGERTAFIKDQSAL
# How it was run: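 Human recombinant purified furin at 2 units/100 µL (0.54 nM), in 100 mM HEPES pH 7.5, 1 mM CaCl2, 1 mM β-mercaptoethanol, 1.8 mg/mL BSA. His-containing peptides run instead in 20 mM BisTris pH 6.5 with the same additives. Substrate 100 µM, KM 5.04 µM. Inhibitor 1 nM to 10 µM; 60 min at 37°C. Fluorescence ex 370 / em 460 nm. Ki by Morrison equation; triplicate experiments, mean ± SD.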
# Homo sapiens = organism: Homo sapiens; assay: Selectivity index, ratio of Ki for recombinant human furin expressed in drosophila S2 cells to Ki for recombinant human PACE4 expressed in drosophila S2 cells; type: cell-based
# How it was run: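 Ratio Ki(furin)/Ki(PACE4). […] PACE4 buffer was BisTris pH 6.5; furin buffer was HEPES pH 7.5, or BisTris pH 6.5 for His peptides. Ki fitted by Morrison equation from three independent experiments.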
# [3] = target: T1, Proprotein convertase subtilisin/kexin type 6 (Homo sapiens, UniProt P29122); assay: Inhibition of recombinant human PACE4 expressed in drosophila S2 cells using pyrGlu-Arg-Thr-Lys-Arg-7-amido-4-methylcoumarin as substrate after 60 mins by spectrofluorometry method; type: cell-based
# T1 sequence (P29122 whole entry): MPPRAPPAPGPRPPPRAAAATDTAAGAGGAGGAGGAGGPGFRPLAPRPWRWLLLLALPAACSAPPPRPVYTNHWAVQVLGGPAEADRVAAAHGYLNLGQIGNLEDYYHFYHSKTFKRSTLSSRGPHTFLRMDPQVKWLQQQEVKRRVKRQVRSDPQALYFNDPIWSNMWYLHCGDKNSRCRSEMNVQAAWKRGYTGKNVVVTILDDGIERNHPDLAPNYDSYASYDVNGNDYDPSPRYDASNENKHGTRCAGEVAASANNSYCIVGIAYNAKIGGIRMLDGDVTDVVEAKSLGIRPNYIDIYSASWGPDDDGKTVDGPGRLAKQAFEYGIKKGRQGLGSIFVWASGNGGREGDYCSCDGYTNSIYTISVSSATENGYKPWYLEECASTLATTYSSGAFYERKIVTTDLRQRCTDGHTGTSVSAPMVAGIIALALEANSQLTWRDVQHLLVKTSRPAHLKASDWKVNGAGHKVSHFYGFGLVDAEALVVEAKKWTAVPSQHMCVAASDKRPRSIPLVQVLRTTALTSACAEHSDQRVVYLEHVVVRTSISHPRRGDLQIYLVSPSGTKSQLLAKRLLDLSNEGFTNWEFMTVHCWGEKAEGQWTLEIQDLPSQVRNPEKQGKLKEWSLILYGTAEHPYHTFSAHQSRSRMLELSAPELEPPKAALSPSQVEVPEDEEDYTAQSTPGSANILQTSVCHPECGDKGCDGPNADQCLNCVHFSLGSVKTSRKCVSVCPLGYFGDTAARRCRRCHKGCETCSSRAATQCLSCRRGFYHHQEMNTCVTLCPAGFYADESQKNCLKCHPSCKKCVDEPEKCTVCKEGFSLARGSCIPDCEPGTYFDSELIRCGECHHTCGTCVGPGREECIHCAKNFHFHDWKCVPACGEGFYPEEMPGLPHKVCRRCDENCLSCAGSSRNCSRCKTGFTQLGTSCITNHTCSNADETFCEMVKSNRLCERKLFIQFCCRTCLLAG
# How it was run: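 Human recombinant purified PACE4 at 2 units/100 µL (20.18 nM), in 20 mM BisTris pH 6.5, 1 mM CaCl2, 1.8 mg/mL BSA. Substrate 100 µM, KM 4.035 µM. Inhibitor 1 nM to 10 µM; 60 min at 37°C. Fluorescence ex 370 / em 460 nm. Ki by Morrison tight-binding equation; three independent experiments, mean ± SD.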
Structure (SMILES),Flu intensity [1],Flu intensity [2],IC50 (DU-145) [µM],IC50 (LNCaP) [µM],Ki (Furin) [µM],Ratio Ki (Homo sapiens),Ki [3] [µM]
CC(C)C[C@H](NC(=O)CCNC(=S)Nc1ccc2c(c1)C(=O)OC21c2ccc(O)cc2Oc2cc(O)ccc21)C(=O)N[C@@H](CC(C)C)C(=O)N[C@@H](CC(C)C)C(=O)N[C@@H](CCCNC(=N)N)C(=O)N[C@@H](CCCNC(=N)N)C(=O)N[C@H](C(=O)N[C@@H](CCCCN)C(=O)NCc1ccc(C(=N)N)cc1)C(C)C ({FITC-βAla}-LLLRRVK-{NH(4-amidinobenzyl)}),12.6,2.73,–,–,–,–,–
CC(C)C[C@H](NC(=O)CCNC(=S)Nc1ccc2c(c1)C(=O)OC21c2ccc(O)cc2Oc2cc(O)ccc21)C(=O)N[C@@H](CC(C)C)C(=O)N[C@@H](CC(C)C)C(=O)N[C@@H](CC(C)C)C(=O)N[C@@H](CCCNC(=N)N)C(=O)N[C@H](C(=O)N[C@@H](CCCCN)C(=O)NCc1ccc(C(=N)N)cc1)C(C)C ({FITC-βAla}-LLLLRVK-{NH(4-amidinobenzyl)}),46.61,47.45,–,–,–,–,–
CC[C@H](C)[C@H](NC(=O)[C@H](CC(C)C)NC(=O)[C@H](CC(C)C)NC(=O)[C@H](CC(C)C)NC(=O)CCNC(=S)Nc1ccc2c(c1)C(=O)OC21c2ccc(O)cc2Oc2cc(O)ccc21)C(=O)N[C@@H](CCCNC(=N)N)C(=O)N[C@H](C(=O)N[C@@H](CCCCN)C(=O)NCc1ccc(C(=N)N)cc1)C(C)C ({FITC-βAla}-LLLIRVK-{NH(4-amidinobenzyl)}),87.66,99.26,–,–,–,–,–
CC(=O)N[C@@H](CC(C)C)C(=O)N[C@@H](CC(C)C)C(=O)N[C@@H](CC(C)C)C(=O)N[C@@H](Cc1ccccc1)C(=O)N[C@@H](CCCNC(=N)N)C(=O)N[C@H](C(=O)N[C@@H](CCCCN)C(=O)NCc1ccc(C(=N)N)cc1)C(C)C (Ac-LLLFRVK-{NH(4-amidinobenzyl)}),–,–,40,50,0.006,1.5,0.004
CC(=O)N[C@@H](CC(C)C)C(=O)N[C@@H](CC(C)C)C(=O)N[C@@H](Cc1ccc(O)cc1)C(=O)N[C@@H](CC(C)C)C(=O)N[C@@H](CCCNC(=N)N)C(=O)N[C@H](C(=O)N[C@@H](CCCCN)C(=O)NCc1ccc(C(=N)N)cc1)C(C)C (Ac-LLYLRVK-{NH(4-amidinobenzyl)}),–,–,50,130,0.0059,1.2,0.0048
CC[C@H](C)[C@H](NC(C)=O)C(=O)N[C@@H](CC(C)C)C(=O)N[C@@H](CC(C)C)C(=O)N[C@@H](CC(C)C)C(=O)N[C@@H](CCCNC(=N)N)C(=O)N[C@H](C(=O)N[C@@H](CCCCN)C(=O)NCc1ccc(C(=N)N)cc1)C(C)C (Ac-ILLLRVK-{NH(4-amidinobenzyl)}),–,–,27,40,0.005,1,0.005
CC[C@H](C)[C@H](NC(=O)[C@H](CC(C)C)NC(=O)[C@H](CC(C)C)NC(C)=O)C(=O)N[C@H](C(=O)N[C@@H](CCCNC(=N)N)C(=O)N[C@H](C(=O)N[C@@H](CCCCN)C(=O)NCc1ccc(C(=N)N)cc1)C(C)C)[C@@H](C)CC,–,–,20,30,0.0081,0.8,0.0098
CC[C@H](C)[C@H](NC(=O)[C@H](CC(C)C)NC(=O)[C@@H](CC(C)C)NC(C)=O)C(=O)N[C@H](C(=O)N[C@@H](CCCNC(=N)N)C(=O)N[C@H](C(=O)N[C@@H](CCCCN)C(=O)NCc1ccc(C(=N)N)cc1)C(C)C)[C@@H](C)CC,–,–,37,60,0.0117,0.8,0.014
CC(=O)N[C@@H](CC(C)C)C(=O)N[C@@H](CC(C)C)C(=O)N[C@@H](CC(C)C)C(=O)N[C@H](C(=O)N[C@@H](CCCNC(=N)N)C(=O)N[C@H](C(=O)N[C@@H](CCCCN)C(=O)NCc1ccc(C(=N)N)cc1)C(C)C)C(C)C (Ac-LLLVRVK-{NH(4-amidinobenzyl)}),–,–,45,60,0.004,1.9,0.0021
CC(=O)N[C@H](C(=O)N[C@@H](CC(C)C)C(=O)N[C@@H](CC(C)C)C(=O)N[C@@H](CC(C)C)C(=O)N[C@@H](CCCNC(=N)N)C(=O)N[C@H](C(=O)N[C@@H](CCCCN)C(=O)NCc1ccc(C(=N)N)cc1)C(C)C)C(C)C (Ac-VLLLRVK-{NH(4-amidinobenzyl)}),–,–,75,70,0.004,0.8,0.005
